Source: article PMC3049929 (Journal of medicinal chemistry, 2008)

What was measured:
[1] = test system: P. falciparum K1 (chloroquine-resistant, pyrimethamine-resistant); format: cell-based; settings: Plasmodium falciparum, K1, Erythrocyte, 48 h, read-out: ED50 (nM) K1
Procedure, shortened: (§1)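 Parasites cultured in type A+ human erythrocytes (2% hematocrit) in RPMI-1640 with 20% heat-inactivated type A+ human plasma, under 5% CO2/5% O2/90% N2. Test compound in DMSO added to culture at 0.5% parasitemia and 0.5% hematocrit. Incubated 37 °C for 48 h, then [8-3H]hypoxanthine (0.3 µCi) added for a further 24 h. Cells harvested to filter mats and counted by β-scintillation. Uninfected-erythrocyte background subtracted; DMSO-only wells taken as 100% growth. ED50 from linear regression of incorporation vs concentration.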

[2] = test system: P. falciparum 3D7 (chloroquine-sensitive); format: cell-based; settings: Plasmodium falciparum, 3D7, Erythrocyte, 48 h, read-out: ED50 (nM) 3D7
Procedure, shortened: as §1

| Compound | IC50 [1] | IC50 [2] |
| --- | --- | --- |
| Cn1cnc(S(=O)(=O)N(Cc2ccccc2)[C@@H]2CCC[C@@H]2N(Cc2cncn2C)c2ccc(C#N)cc2)c1 (racemic) [6a, (±)-[N-Benzyl-N-{cis-2-[(4-cyanophenyl)(3-methyl-3H-imidazol-4-ylmethyl)amino]cyclopentyl}]-1-methyl-1H-imidazole-4-sulfonamide] | 2400 nM | > 5000 nM |
| Cc1ccccc1CN([C@@H]1CCC[C@@H]1N(Cc1cncn1C)c1ccc(C#N)cc1)S(=O)(=O)c1cn(C)cn1 (racemic) [6b, (±)-[N-(2-Methylbenzyl)-N-{cis-2-[(4-cyanophenyl)(3-methyl-3H-imidazol-4-ylmethyl)amino]cyclopentyl}]-1-methyl-1H-imidazole-4-sulfonamide] | 2800 nM | 2800 nM |
| Cn1cnc(S(=O)(=O)N(Cc2ccsc2)[C@@H]2CCC[C@@H]2N(Cc2cncn2C)c2ccc(C#N)cc2)c1 (racemic) [6c, (±)-[N-(Thiophen-3-ylmethyl)-N-{cis-2-[(4-cyanophenyl)(3-methyl-3H-imidazol-4-ylmethyl)amino]cyclopentyl}]-1-methyl-1H-imidazole-4-sulfonamide] | 4200 nM | > 5000 nM |
| Cn1cnc(S(=O)(=O)N(CC2CCN(c3ncccn3)CC2)[C@@H]2CCC[C@@H]2N(Cc2cncn2C)c2ccc(C#N)cc2)c1 (racemic) [6e, (±)-[N-{N-(2-Pyrimidinyl)-piperidin-4-ylmethyl}-N-{cis-2-[(4-cyanophenyl)(3-methyl-3H-imidazol-4-ylmethyl)amino]cyclopentyl}]-1-methyl-1H-imidazole-4-sulfonamide] | 2500 nM | 3000 nM |
| Cn1cnc(S(=O)(=O)N(Cc2ccccc2)[C@H]2CCC[C@@H]2N(Cc2cncn2C)c2ccc(C#N)cc2)c1 (racemic) [7a, (±)-[N-Benzyl-N-{trans-2-[(4-cyanophenyl)(3-methyl-3H-imidazol-4-ylmethyl)amino]cyclopentyl}]-1-methyl-1H-imidazole-4-sulfonamide] | – | 3100 nM |
| Cc1ccccc1CN([C@H]1CCC[C@@H]1N(Cc1cncn1C)c1ccc(C#N)cc1)S(=O)(=O)c1cn(C)cn1 (racemic) [7b, (±)-[N-(2-Methylbenzyl)-N-{trans-2-[(4-cyanophenyl)(3-methyl-3H-imidazol-4-ylmethyl)amino]cyclopentyl}]-1-methyl-1H-imidazole-4-sulfonamide] | 3200 nM | 3000 nM |
| Cn1cnc(S(=O)(=O)N(Cc2ccsc2)[C@H]2CCC[C@@H]2N(Cc2cncn2C)c2ccc(C#N)cc2)c1 (racemic) [7c, (±)-[N-(Thiophen-3-ylmethyl)-N-{trans-2-[(4-cyanophenyl)(3-methyl-3H-imidazol-4-ylmethyl)amino]cyclopentyl}]-1-methyl-1H-imidazole-4-sulfonamide] | 2700 nM | 2700 nM |
| Cn1cnc(S(=O)(=O)N(CC2CCN(c3ncccn3)CC2)[C@H]2CCC[C@@H]2N(Cc2cncn2C)c2ccc(C#N)cc2)c1 (racemic) [7e, (±)-[N-{N-(2-Pyrimidinyl)-piperidin-4-ylmethyl}-N-{trans-2-[(4-cyanophenyl)(3-methyl-3H-imidazol-4-ylmethyl)amino]cyclopentyl}]-1-methyl-1H-imidazole-4-sulfonamide] | 750 nM | 2600 nM |
| Cn1cnc(S(=O)(=O)N(CC2CCN(C(=O)OC(C)(C)C)CC2)[C@H]2CC[C@@H](N(Cc3cncn3C)c3ccc(C#N)cc3)C2)c1 (racemic) [8d, (±)-[N-(N-tert-Butoxycarbonylpiperidin-4-ylmethyl)-N-{cis-3-[(4-cyanophenyl)-(3-methyl-3H-imidazol-4-ylmethyl)amino]cyclopentyl}]-1-methyl-1H-imidazole-4-sulfonamide] | – | 300 nM |
| Cn1cnc(S(=O)(=O)N(CC2CCN(C(=O)OC(C)(C)C)CC2)[C@@H]2CC[C@@H](N(Cc3cncn3C)c3ccc(C#N)cc3)C2)c1 (racemic) [9d, (±)-[N-(N-tert-Butoxycarbonylpiperidin-4-ylmethyl)-N-{trans-3-[(4-cyanophenyl)(3-methyl-3H-imidazol-4-ylmethyl)amino]cyclopentyl}]-1-methyl-1H-imidazole-4-sulfonamide] | 80 nM | 310 nM |
| Cn1cnc(S(=O)(=O)N(CCCN(Cc2cncn2C)c2ccc(C#N)cc2)Cc2ccccc2)c1 [2a, [N-Benzyl-N-3-{(4-cyanophenyl)(3-methyl-3H-imidazol-4-ylmethyl)amino}propyl]-1-methyl-1H-imidazole-4-sulfonamide] | – | 3100 nM |
| Cc1ccccc1CN(CCCN(Cc1cncn1C)c1ccc(C#N)cc1)S(=O)(=O)c1cn(C)cn1 [2b, [N-(2-Methylbenzyl)-N-3-{(4-cyanophenyl)(3-methyl-3H-imidazol-4-ylmethyl)amino}propyl]-1-methyl-1H-imidazole-4-sulfonamide] | 2900 nM | 2900 nM |
| Cn1cnc(S(=O)(=O)N(CCCN(Cc2cncn2C)c2ccc(C#N)cc2)Cc2ccsc2)c1 [2c, [N-(Thiophen-3-ylmethyl)-N-3-{(4-cyanophenyl)(3-methyl-3H-imidazol-4-ylmethyl)amino}propyl]-1-methyl-1H-imidazole-4-sulfonamide] | 2200 nM | 2800 nM |
| Cn1cnc(S(=O)(=O)N(CCCN(Cc2cncn2C)c2ccc(C#N)cc2)CC2CCN(C(=O)OC(C)(C)C)CC2)c1 [2d, [N-(N-tert-Butoxycarbonylpiperidin-4-ylmethyl)-N-3-{(4-cyanophenyl)(3-methyl-3H-imidazol-4-ylmethyl)amino}propyl]-1-methyl-1H-imidazole-4-sulfonamide] | 190 nM | 330 nM |
| Cn1cnc(S(=O)(=O)N(CCCN(Cc2cncn2C)c2ccc(C#N)cc2)CC2CCN(c3ncccn3)CC2)c1 [2e, [N-{N-(2-Pyrimidinyl)-piperidin-4-ylmethyl}-N-3-{(4-cyanophenyl)(3-methyl-3H-imidazol-4-ylmethyl)amino}propyl]-1-methyl-1H-imidazole-4-sulfonamide] | – | 1300 nM |
| Cn1cnc(S(=O)(=O)N(Cc2ccccc2)CC(C)(C)N(Cc2cncn2C)c2ccc(C#N)cc2)c1 [3a, [N-Benzyl-N-{(4-cyanophenyl)(3-methyl-3H-imidazol-4-ylmethyl)amino}-2,2-dimethylethyl]-1-methyl-1H-imidazole-4-sulfonamide] | 55 nM | 160 nM |

Now from value to molecule:

| IC50 [1] | IC50 [2] | Compound |
| --- | --- | --- |
| 800 nM | 700 nM | Cn1cnc(S(=O)(=O)N(Cc2ccccc2)[C@H]2CC[C@@H](N(Cc3cncn3C)c3ccc(C#N)cc3)C2)c1 (racemic) [8a, (±)-[N-Benzyl-N-{cis-3-[(4-cyanophenyl)(3-methyl-3H-imidazol-4-ylmethyl)amino]cyclopentyl}]-1-methyl-1H-imidazole-4-sulfonamide] |
| 2600 nM | 2400 nM | Cc1ccccc1CN([C@H]1CC[C@@H](N(Cc2cncn2C)c2ccc(C#N)cc2)C1)S(=O)(=O)c1cn(C)cn1 (racemic) [8b, (±)-[N-(2-Methylbenzyl)-N-{cis-3-[(4-cyanophenyl)(3-methyl-3H-imidazol-4-ylmethyl)amino]cyclopentyl}]-1-methyl-1H-imidazole-4-sulfonamide] |
| 2500 nM | 2400 nM | Cn1cnc(S(=O)(=O)N(Cc2ccsc2)[C@H]2CC[C@@H](N(Cc3cncn3C)c3ccc(C#N)cc3)C2)c1 (racemic) [8c, (±)-[N-(Thiophen-3-ylmethyl)-N-{cis-3-[(4-cyanophenyl)(3-methyl-3H-imidazol-4-ylmethyl)amino]cyclopentyl}]-1-methyl-1H-imidazole-4-sulfonamide] |
| 720 nM | 600 nM | Cn1cnc(S(=O)(=O)N(CC2CCN(c3ncccn3)CC2)[C@H]2CC[C@@H](N(Cc3cncn3C)c3ccc(C#N)cc3)C2)c1 (racemic) [8e, (±)-[N-{N-(2-Pyrimidinyl)-piperidin-4-ylmethyl}-N-{cis-3-[(4-cyanophenyl)(3-methyl-3H-imidazol-4-ylmethyl)amino]cyclopentyl}]-1-methyl-1H-imidazole-4-sulfonamide] |
| – | 340 nM | Cn1cnc(S(=O)(=O)N(Cc2ccccc2)[C@@H]2CC[C@@H](N(Cc3cncn3C)c3ccc(C#N)cc3)C2)c1 (racemic) [9a, (±)-[N-Benzyl-N-{trans-3-[(4-cyanophenyl)(3-methyl-3H-imidazol-4-ylmethyl)amino]cyclopentyl}]-1-methyl-1H-imidazole-4-sulfonamide] |
| 2200 nM | 2400 nM | Cc1ccccc1CN([C@@H]1CC[C@@H](N(Cc2cncn2C)c2ccc(C#N)cc2)C1)S(=O)(=O)c1cn(C)cn1 (racemic) [9b, (±)-[N-(2-Methylbenzyl)-N-{trans-3-[(4-cyanophenyl)(3-methyl-3H-imidazol-4-ylmethyl)amino]cyclopentyl}]-1-methyl-1H-imidazole-4-sulfonamide] |
| 1200 nM | 1500 nM | Cn1cnc(S(=O)(=O)N(Cc2ccsc2)[C@@H]2CC[C@@H](N(Cc3cncn3C)c3ccc(C#N)cc3)C2)c1 (racemic) [9c, (±)-[N-(Thiophen-3-ylmethyl)-N-{trans-3-[(4-cyanophenyl)(3-methyl-3H-imidazol-4-ylmethyl)amino]cyclopentyl}]-1-methyl-1H-imidazole-4-sulfonamide] |
| 1500 nM | 2600 nM | Cn1cnc(S(=O)(=O)N(CC2CCN(c3ncccn3)CC2)[C@@H]2CC[C@@H](N(Cc3cncn3C)c3ccc(C#N)cc3)C2)c1 (racemic) [9e, (±)-[N-{N-(2-Pyrimidinyl)-piperidin-4-ylmethyl}-N-{trans-3-[(4-cyanophenyl)(3-methyl-3H-imidazol-4-ylmethyl)amino]cyclopentyl}]-1-methyl-1H-imidazole-4-sulfonamide] |
| 1800 nM | – | Cn1cnc(S(=O)(=O)N(Cc2ccccc2)[C@H]2CC[C@H](N(Cc3cncn3C)c3ccc(C#N)cc3)CC2)c1 [11a, (±)-[N-Benzyl-N-{trans-4-[(4-cyanophenyl)(3-methyl-3H-imidazol-4-ylmethyl)amino]cyclohexyl}]-1-methyl-1H-imidazole-4-sulfonamide] |
